Measured values taken from ChEMBL document CHEMBL2434829, “Synthesis of new andrographolide derivatives and evaluation of their antidyslipidemic, LDL-oxidation and antioxidant activity” (2013).
Calls of active or inactive are those of the source. The calls are words filed in the database; no cut-off is given here.

Key:
[1] = Antioxidant activity assessed as reduction of LDL-oxidation at 200 ug/ml after 1 hr by TBARS assay in presence of Cu 2+ relative to control; format: functional; set-up: scale not given: the % may be the effect or the level left; conditions: in the assay text read “after 16 hr” for “after 1 hr”
Summary of the method: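 LDL obtained by ultracentrifugation of serum from overnight-fasted normolipemic donors, dialyzed against 150 mM NaCl with 0.02% EDTA under N2, purity checked by PAGE. LDL 0.71 mg with CuCl2·2H2O 10 µM, compound at 200 µg/mL, in 50 mM PBS pH 7.4 for 16 h at 37 °C. Lipid peroxides read as TBARS after heating with SDS, acetic acid and 0.8% TBA for 1 h in boiling water.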

[2] = Antioxidant activity assessed as reduction of microsomal lipid per-oxidation level by measuring formation of malondialdehyde at 200 ug/ml after 90 mins by spectrophotometric analysis relative to control; format: functional; set-up: scale not given: the % may be the effect or the level left
[3] = Antioxidant activity assessed as decrease in hydroxyl radicals level by measuring formation of malondialdehyde at 200 ug/ml after 90 mins by spectrophotometric analysis relative to control; format: functional; set-up: scale not given: the % may be the effect or the level left
Summary of the method: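 Hydroxyl radicals generated without enzyme from deoxyribose 2.8 mM, FeSO4·7H2O 2 mM, sodium ascorbate 2.0 mM and H2O2 2.8 mM in 50 mM KH2PO4 pH 7.4. Compound at 200 µg/mL. Incubated 37 °C for 90 min. Mannitol as standard.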

[4] = Antioxidant activity assessed as decrease in superoxide anions level by measuring formation of formazone at 200 ug/ml after 30 mins by spectrophotometric analysis relative to control; format: functional; set-up: scale not given: the % may be the effect or the level left
Summary of the method: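 Superoxide made enzymatically with xanthine ([…]), xanthine oxidase (0.04 U) and nitroblue tetrazolium (320 µM) in 100 mM phosphate buffer pH 8.2. Compound at 200 µg/mL, sonicated in buffer. Incubated 37 °C for 30 min, stopped with glacial acetic acid, formazan read spectrophotometrically. Allopurinol as standard.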

Rattus norvegicus [5] = test: Antidyslipidemic activity in Charles foster rat assessed as increase in triton WR-1339-reduced lipoprotein lipase level in liver at 100 mg/kg, po relative to triton-treated rat; format: functional, organism-based; set-up: dose 100 mg/kg
Summary of the method: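 Rats given triton WR-1339 (400 mg/kg i.p.) with oral test agent in gum acacia, 6 per group. Liver homogenized 10% w/v in cold 100 mM phosphate buffer pH 7.2 and assayed for total lipoprotein lipase lipolytic activity. Mean ± SD.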

Rattus norvegicus [6] = test: Antidyslipidemic activity in Charles foster rat assessed as increase in triton WR-1339-reduced HDL cholesterol level in plasma at 100 mg/kg, po after 18 hrs by poly anionic precipitation method relative to triton-treated rat; format: functional, organism-based; set-up: dose 100 mg/kg
Summary of the method: (§1)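 Male adult Charles Foster rats (200–225 g), 6/group. Triton WR-1339 400 mg/kg i.p.; test agent in gum acacia suspension in water given orally together with triton, diet withdrawn. After 18 h, blood drawn from retro-orbital sinus into EDTA tubes under thiopentone anaesthesia. Plasma split into VLDL, LDL and HDL by polyanionic precipitation, then cholesterol measured. Mean ± SD.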

Rattus norvegicus [7] = test: Antidyslipidemic activity in Charles foster rat assessed as decrease in triton WR-1339-induced VLDL cholesterol level in plasma at 100 mg/kg, po after 18 hrs by poly anionic precipitation method relative to triton-treated rat; format: functional, organism-based; set-up: dose 100 mg/kg; summary of the method: as §1
Rattus norvegicus [8] = test: Antidyslipidemic activity in Charles foster rat assessed as increase in triton WR-1339-reduced post heparin lipolytic activity level in plasma at 200 mg/kg, po after 18 hrs by spectrophotometric analysis relative to triton-treated rat; format: functional; set-up: scale not given: the % may be the effect or the level left
Summary of the method: (§2)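 Triton WR-1339 hyperlipidemia in male Charles Foster rats: 400 mg/kg i.p. plus oral dose in gum acacia vehicle, fasted, 6 rats/group. Plasma taken 18 h later from retro-orbital blood. Post-heparin lipolytic activity measured spectrophotometrically as nmol free fatty acids formed/h/ml plasma. Percent change against triton-only rats; mean ± SD.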

Rattus norvegicus [9] = test: Antidyslipidemic activity in Charles foster rat assessed as decrease in triton WR-1339-induced triglyceride level in plasma at 200 mg/kg, po after 18 hrs relative to triton-treated rat; format: functional; set-up: scale not given: the % may be the effect or the level left
Summary of the method: (§3)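 Male adult Charles Foster rats (200–225 g), six per group. Triton WR-1339 400 mg/kg i.p., with test agent given orally at the same time as a gum acacia suspension in water; food withdrawn. Controls received vehicle. At 18 h, retro-orbital EDTA blood taken and centrifuged 2500 × g for 10 min at 4 °C. Plasma diluted 1:3 in saline; TC, PL and TG read enzymatically on an autoanalyzer. Percent change against triton group.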

Rattus norvegicus [10] = test: Antidyslipidemic activity in Charles foster rat assessed as decrease in triton WR-1339-induced phospholipid level in plasma at 200 mg/kg, po after 18 hrs relative to triton-treated rat; format: functional; set-up: scale not given: the % may be the effect or the level left; summary of the method: as §3
Rattus norvegicus [11] = test: Antidyslipidemic activity in Charles foster rat assessed as decrease in triton WR-1339-induced total cholesterol level in plasma at 200 mg/kg, po after 18 hrs relative to triton-treated rat; format: functional; set-up: scale not given: the % may be the effect or the level left; summary of the method: as §3
Rattus norvegicus [12] = test: Antidyslipidemic activity in Charles foster rat assessed as increase in triton WR-1339-reduced post heparin lipolytic activity level in plasma at 150 mg/kg, po after 18 hrs by spectrophotometric analysis relative to triton-treated rat; format: functional; set-up: scale not given: the % may be the effect or the level left; summary of the method: as §2
Rattus norvegicus [13] = test: Antidyslipidemic activity in Charles foster rat assessed as decrease in triton WR-1339-induced triglyceride level in plasma at 150 mg/kg, po after 18 hrs relative to triton-treated rat; format: functional; set-up: scale not given: the % may be the effect or the level left; summary of the method: as §3
Rattus norvegicus [14] = test: Antidyslipidemic activity in Charles foster rat assessed as decrease in triton WR-1339-induced phospholipid level in plasma at 150 mg/kg, po after 18 hrs relative to triton-treated rat; format: functional; set-up: scale not given: the % may be the effect or the level left; summary of the method: as §3
Rattus norvegicus [15] = test: Antidyslipidemic activity in Charles foster rat assessed as decrease in triton WR-1339-induced total cholesterol level in plasma at 150 mg/kg, po after 18 hrs relative to triton-treated rat; format: functional; set-up: scale not given: the % may be the effect or the level left; summary of the method: as §3
Rattus norvegicus [16] = test: Antidyslipidemic activity in Charles foster rat assessed as increase in triton WR-1339-reduced post heparin lipolytic activity level in plasma at 50 mg/kg, po after 18 hrs by spectrophotometric analysis relative to triton-treated rat; format: functional; set-up: scale not given: the % may be the effect or the level left; summary of the method: as §2
Rattus norvegicus [17] = test: Antidyslipidemic activity in Charles foster rat assessed as decrease in triton WR-1339-induced triglyceride level in plasma at 50 mg/kg, po after 18 hrs relative to triton-treated rat; format: functional; set-up: scale not given: the % may be the effect or the level left; summary of the method: as §3
Rattus norvegicus [18] = test: Antidyslipidemic activity in Charles foster rat assessed as decrease in triton WR-1339-induced phospholipid level in plasma at 50 mg/kg, po after 18 hrs relative to triton-treated rat; format: functional; set-up: scale not given: the % may be the effect or the level left; summary of the method: as §3
Rattus norvegicus [19] = test: Antidyslipidemic activity in Charles foster rat assessed as decrease in triton WR-1339-induced total cholesterol level in plasma at 50 mg/kg, po after 18 hrs relative to triton-treated rat; format: functional; set-up: scale not given: the % may be the effect or the level left; summary of the method: as §3
Rattus norvegicus [20] = test: Antidyslipidemic activity in Charles foster rat assessed as increase in triton WR-1339-reduced post heparin lipolytic activity level in plasma at 25 mg/kg, po after 18 hrs by spectrophotometric analysis relative to triton-treated rat; format: functional; set-up: scale not given: the % may be the effect or the level left; summary of the method: as §2
Rattus norvegicus [21] = test: Antidyslipidemic activity in Charles foster rat assessed as decrease in triton WR-1339-induced triglyceride level in plasma at 25 mg/kg, po after 18 hrs relative to triton-treated rat; format: functional; set-up: scale not given: the % may be the effect or the level left; summary of the method: as §3
Rattus norvegicus [22] = test: Antidyslipidemic activity in Charles foster rat assessed as decrease in triton WR-1339-induced phospholipid level in plasma at 25 mg/kg, po after 18 hrs relative to triton-treated rat; format: functional; set-up: scale not given: the % may be the effect or the level left; summary of the method: as §3
Rattus norvegicus [23] = test: Antidyslipidemic activity in Charles foster rat assessed as increase in triton WR-1339-reduced post heparin lipolytic activity level in plasma at 100 mg/kg, po after 18 hrs by spectrophotometric analysis relative to triton-treated rat; format: functional; set-up: scale not given: the % may be the effect or the level left; summary of the method: as §2
Rattus norvegicus [24] = test: Antidyslipidemic activity in Charles foster rat assessed as decrease in triton WR-1339-induced triglyceride level in plasma at 100 mg/kg, po after 18 hrs relative to triton-treated rat; format: functional; set-up: scale not given: the % may be the effect or the level left; summary of the method: as §3
Rattus norvegicus [25] = test: Antidyslipidemic activity in Charles foster rat assessed as decrease in triton WR-1339-induced phospholipid level in plasma at 100 mg/kg, po after 18 hrs relative to triton-treated rat; format: functional; set-up: scale not given: the % may be the effect or the level left; summary of the method: as §3
Rattus norvegicus [26] = test: Antidyslipidemic activity in Charles foster rat assessed as decrease in triton WR-1339-induced LDL cholesterol level in plasma at 100 mg/kg, po after 18 hrs by poly anionic precipitation method relative to triton-treated rat; format: functional, organism-based; set-up: dose 100 mg/kg; summary of the method: as §1
Rattus norvegicus [27] = test: Antidyslipidemic activity in Charles foster rat assessed as decrease in triton WR-1339-induced total cholesterol level in plasma at 100 mg/kg, po after 18 hrs relative to triton-treated rat; format: functional; set-up: scale not given: the % may be the effect or the level left; summary of the method: as §3
Rattus norvegicus [28] = test: Antidyslipidemic activity in Charles foster rat assessed as decrease in triton WR-1339-induced total cholesterol level in plasma at 25 mg/kg, po after 18 hrs relative to triton-treated rat; format: functional; set-up: scale not given: the % may be the effect or the level left; summary of the method: as §3

SMILES	Activity [1]	Activity [2]	Activity [3]	Activity [4]	Activity (Rattus norvegicus [5])	Activity (Rattus norvegicus [6])	Activity (Rattus norvegicus [7])	Activity (Rattus norvegicus [8])	Activity (Rattus norvegicus [9])	Activity (Rattus norvegicus [10])	Activity (Rattus norvegicus [11])	Activity (Rattus norvegicus [12])	Activity (Rattus norvegicus [13])	Activity (Rattus norvegicus [14])	Activity (Rattus norvegicus [15])	Activity (Rattus norvegicus [16])	Activity (Rattus norvegicus [17])	Activity (Rattus norvegicus [18])	Activity (Rattus norvegicus [19])	Activity (Rattus norvegicus [20])	further results
C=C1CC[C@@H]2[C@](C)(CO)[C@H](O)CC[C@@]2(C)[C@@H]1C/C=C1/C(=O)OC[C@H]1O [ANDROGRAPHOLIDE]	45%	38%	36%	33%	Active	Active	Active	18%	30%	30%	29%	18%	30%	29%	29%	13%	21%	20%	21%	10%	Activity (Rattus norvegicus [21]): 15%; Activity (Rattus norvegicus [22]): 12%; Activity (Rattus norvegicus [23]): 16%; Activity (Rattus norvegicus [24]): 28%; Activity (Rattus norvegicus [25]): 26%; Activity (Rattus norvegicus [26]): Active; Activity (Rattus norvegicus [27]): 27%; Activity (Rattus norvegicus [28]): 14%
C=C1CC[C@@H]2[C@](C)(COS(=O)(=O)c3ccc(C)cc3)[C@H](O)CC[C@@]2(C)[C@@H]1C/C=C1/C(=O)OC[C@H]1O	55%	40%	46%	41%	Active	Active	Active	18%	37%	40%	34%	18%	37%	39%	34%	13%	20%	22%	22%	10%	Activity (Rattus norvegicus [21]): 14%; Activity (Rattus norvegicus [22]): 15%; Activity (Rattus norvegicus [23]): 18%; Activity (Rattus norvegicus [24]): 35%; Activity (Rattus norvegicus [25]): 37%; Activity (Rattus norvegicus [26]): Active; Activity (Rattus norvegicus [27]): 33%; Activity (Rattus norvegicus [28]): 16%
